Screens deposited in PubChem BioAssay by several laboratories.
Compounds with a hit are over-represented: about 4.3% of the library has one in this group of screens.
AHR activator: activators of human aryl hydrocarbon receptor; AID 2796; P35869; hit rate 2.5% among 320,000; activation, % at 5 µM; AHR-responsive luciferase reporter cells, luminescence; in the data active means activation above about 47%;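 further: 0% = vehicle wells and 100% = reference agonist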
Target sequence (P35869 whole entry, looked up): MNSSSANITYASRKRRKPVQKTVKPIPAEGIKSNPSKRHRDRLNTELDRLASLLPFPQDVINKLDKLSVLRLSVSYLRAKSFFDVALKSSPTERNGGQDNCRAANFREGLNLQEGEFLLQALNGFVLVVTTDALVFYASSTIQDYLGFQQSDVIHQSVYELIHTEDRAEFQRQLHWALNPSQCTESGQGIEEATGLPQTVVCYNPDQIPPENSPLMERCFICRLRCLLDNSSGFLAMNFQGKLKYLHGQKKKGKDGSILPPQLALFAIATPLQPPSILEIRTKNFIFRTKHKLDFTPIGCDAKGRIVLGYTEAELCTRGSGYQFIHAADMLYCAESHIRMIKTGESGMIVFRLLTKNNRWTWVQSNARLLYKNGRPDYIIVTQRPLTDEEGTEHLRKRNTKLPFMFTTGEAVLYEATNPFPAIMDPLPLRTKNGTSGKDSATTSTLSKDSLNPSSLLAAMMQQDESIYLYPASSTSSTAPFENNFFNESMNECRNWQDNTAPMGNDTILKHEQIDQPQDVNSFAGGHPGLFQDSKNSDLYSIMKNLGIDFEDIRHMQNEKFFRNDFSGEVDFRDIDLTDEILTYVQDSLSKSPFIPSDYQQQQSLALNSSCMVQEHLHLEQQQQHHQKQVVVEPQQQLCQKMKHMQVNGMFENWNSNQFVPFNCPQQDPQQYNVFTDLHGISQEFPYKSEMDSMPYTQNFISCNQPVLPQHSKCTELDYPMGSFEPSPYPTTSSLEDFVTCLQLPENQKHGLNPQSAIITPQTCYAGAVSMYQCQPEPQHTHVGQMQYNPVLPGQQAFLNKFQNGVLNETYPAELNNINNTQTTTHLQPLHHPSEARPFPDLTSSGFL
Lipid droplet: modulators of hepatic lipid droplet formation; hit rate 0.4% among 240,000; inhibition, % at 6.5 µM; AML12 mouse hepatocytes, oleate lipid droplets, BODIPY imaging; AID 1656;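 active means lipid droplet intensity inhibited by at least 50%, with more than 500 cells counted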
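Test system: AML12 mouse liver cells; schedule: overnight exposure; technique: high-content imaging of BODIPY-stained droplets and DAPI nuclei; read-out: % inhibition of corrected integrated BODIPY droplet signal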
Yeast superoxide: caloric restriction mimetics inhibiting age-related superoxide in yeast; S. cerevisiae aged cells, superoxide DHE fluorescence; stronger effect = lower value; superoxide response (% of plate mean), % at 10 µM; hit rate 0.18% among 330,000; AID 2690;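 active means superoxide response under a set limit, about three screen SD below normal, cut at about 65% in these data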;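 further: yeast aged for seven days with compound at 30 °C before DHE staining; 100% = average MFI of all compound-treated wells on the plate with controls excluded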
SR-BI uptake up: SR-BI HDL lipid transfer activation | CHO ldlA[mSR-BI] cells, DiI-HDL uptake fluorescence, 3 h; 100 = double the neutral-control signal | activation, % at 12.5 µM | hit rate 0.096% among 320,000 | AID 504775;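 active means mean replicate activation of at least 60% and every replicate at or above 60%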;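 further: 0% = median plate neutral-control signal and 100% = twice that signal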
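Assay system: CHO ldlA[mSR-BI] cells, LDL receptor-null, SR-BI overexpressing; medium: Ham's F12 with 0.5% BSA, HEPES 25 mM, pH 7.4; also added: DiI-HDL 10 µg/mL; timing: 3 h uptake period with compound, 37 °C; signal: DiI fluorescence, bottom read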
SMARCA2 act: increases SMARCA2 function in MMTV reporter cells. MG213 cells, MMTV-luciferase reporter, dexamethasone, overnight. AID 652017. hit rate 1% among 370,000. activation, % at 9.1 µM; in the data active means activation above about 7.8%;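 further: 0% = vehicle wells and 100% = reference activator wells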
SR-BI DiI inh: blocks mouse SR-BI lipid uptake from DiI-HDL; ldlA[mSR-BI] CHO cells, DiI-HDL uptake fluorescence, 3 h; Q61009; hit rate 0.96% among 320,000; inhibition, % at 12.5 µM;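 active means mean replicate inhibition of at least 70% and a set share of replicates each scoring 70 or more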;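 further: 0% = median of neutral control wells and 100% = median of positive control wells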
SMARCA2 act conf: confirmation of SMARCA2 (BRM) function activators. shares compounds with SMARCA2 act. MG213 cells, MMTV-luciferase with dexamethasone, luminescence, overnight; MG213 cells expressing E1A, Rb sequestered; DMSO wells 0%, reference activator 100%. activation, % at 9.1 µM. hit rate 30% among 3,500. AID 652260;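 active means activation above its plate's cutoff, the mean activation of tested wells plus 3 SD, cut at about 7.9% in these data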
VP16 Luc act: GAL4-VP16 reporter activation counter-screen; shares compounds with SMARCA2 act; HEK293 GAL4-VP16 pG5luc reporter, luciferase luminescence; scaled: DMSO wells 0%, SAHA wells 100%; activation, % at 9.1 µM; hit rate 41% among 3,500; AID 686939;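 active means activation above the solvent-only control well mean plus 3 SD, averaged across control plates, cut at about 5.2% in these data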
* = called active by the depositor; i = inactive; x = no result given.

SMILES	AHR activator	Lipid droplet	Yeast superoxide	SR-BI uptake up	SMARCA2 act	SR-BI DiI inh	SMARCA2 act conf	VP16 Luc act
CN(C)c1ccc(N=Nc2cccc3ccoc23)cc1	14	40	95	23	9.8*	-23	8	11*
CC(C)CNC(=O)OCc1cn(Cc2ccccc2F)nn1	x	x	x	x	-1	x	x	x
O=C(Cc1cccs1)Nc1ccc(NC(=O)c2ccco2)cc1	-2	9	98	-1	12*	1	6	7.9*
CC1CCCN(C(=O)COC(=O)c2ccc3[nH]c4c(c3c2)CCCC4)C1 (stereo unspecified)	0	x	91	-18	8.1*	18	4	4
CCOC(=O)c1c(NC(=O)c2cccc(N3C(=O)CCC3=O)c2)sc(C)c1C	0	x	111	-27	-1	27	x	x
Cc1cc(C)c(S(=O)(=O)c2cccc(Cl)c2)c(=O)[nH]1	0	x	91	14	11*	-14	-3	0
Cc1ccc(C(=O)COc2cc(C)nc3nncn23)cc1	1	6	89	6	11*	-6	-2	2
OC[C@@H]1CC[C@@H]2O[C@H](CCc3ccc(-c4ccc(F)cc4)cc3)[C@@H](n3cc(C4CC4)nn3)C[C@@H]2O1	x	x	x	x	-2	x	x	x
CCOC(=O)c1nc(S(C)(=O)=O)ncc1Cl	-1	x	83	-11	34*	11	-1	4
COc1ccc2c(COC(=O)c3n[nH]c4ccccc34)cc(=O)oc2c1	1	-4	92	-12	9.5*	12	6	11*
Cc1cccc2nc3ccccc3nc12	1	12	100	1	-4	-1	x	x
Nc1cccc(N=[N+]([O-])c2cccc(N)c2)c1	x	x	x	-5	8.8*	5	13*	6.9*
O=C(O/N=C1\CCCc2ccccc21)c1ccc(F)cc1	-3	4	94	12	9.7*	-12	5	-1
O=C(Nc1cccnc1)c1cc(-c2cc(Cl)ccc2O)n[nH]1	11	4	101	x	11*	x	9.6*	9.9*
CC(C)c1ccc(/C=N/NC(=O)CC(=O)NC2CCCCC2)cc1	4	-1	107	35	8.4*	-35	0	1
COc1cccc(-n2c(SCC(=O)N3CCCCC3)nc3c([nH]c4ccccc43)c2=O)c1	17	2	104	8	-3	-8	x	x
COc1cccc2sc(Nc3nnc(-c4ccccc4Cl)o3)nc12	63*	-92	113	-23	8.8*	23	6	2
CN1CC(=O)Nc2ccccc2C1=O	-1	-11	105	33	-1	-33	x	x
CC1(C(=O)Nc2nc3ccccc3s2)CC1(Br)Br (stereo unspecified)	x	x	105	6	9.0*	-6	6	5.2*
CCN(CC)CCNC(=S)Nc1ccc2nc(N3CCCC3)cc(C)c2c1	12	1	99	31	9.6*	-31	15*	0
O=C(N/N=C/c1ccc2c(c1)OCO2)C1COc2ccccc2O1 (stereo unspecified)	7	x	104	9	8.5*	-9	5	1
COc1ccc(-c2nc(NC(=O)c3ccco3)sc2C)cc1	x	x	x	x	-4	x	x	x
COc1cccc(C=NNc2ccc([N+](=O)[O-])cn2)c1OC	x	x	x	x	8.3*	x	7	3
CCOc1cc(C=O)ccc1OCCCN1C(=O)NC(C)(C)C1=O	-1	x	97	15	-3	-15	x	x
COC(=O)C1=CC(=O)C=C(OC)[C@@]12Oc1cc(C)cc(OC)c1C2=O	x	x	x	x	-13	x	x	x
SMILES	AHR activator	Lipid droplet	Yeast superoxide	SR-BI uptake up	SMARCA2 act	SR-BI DiI inh	SMARCA2 act conf	VP16 Luc act
COc1ccc(CCNC(=O)Cc2ccc(OC)c(OC)c2)cc1OC	-1	-5	74	8	1	-8	x	x
OCCN(CCO)CC(O)CN(c1ccccc1)c1ccccc1 (stereo unspecified)	2	-2	114	6	3	-6	x	x
Nc1ccn([C@@H]2O[C@H](C(=O)N[C@H](Cc3ccccc3)C(=O)N[C@H]3CCCCNC3=O)[C@@H](O)[C@H]2O)c(=O)n1	x	x	x	x	1	x	x	x
COc1ccc2c(c1OC)C(=O)N1c3ccccc3COC21 (stereo unspecified)	-2	x	113	-7	8.2*	7	8.9*	9.3*
COc1ccc(Cn2cc3c(-c4ccc(F)cc4)nnc-3c3cc(OC)c(OC)cc32)cc1	9	5	92	19	22*	-19	47*	0
COc1cccc(NC(=O)Nc2c(-c3ccc(C(F)(F)F)cc3)nc3ncccn23)c1	x	x	x	x	3	x	x	x
C=CCN1[C@@H](Cc2ccccc2)COc2cccc(N3CCCC3)c2S1(=O)=O	x	x	x	x	-2	x	x	x
Cc1ccc(C)c(NC(=O)CN(C)C(=O)C2=NNC(=O)CC2)c1	2	x	96	16	0	-16	x	x
CN1C(=O)C[C@@](C#N)(C(=O)NCc2ccc3c(c2)OCO3)[C@H]1c1ccccc1	x	x	x	x	2	x	x	x
Cc1cc(C)cc(OCCCn2ccnc2)c1	37	-2	94	0	0	0	x	x
Cn1c(=O)c2[nH]c(SCC(=O)N3CCN(c4cccc(C(F)(F)F)c4)CC3)nc2n(C)c1=O	x	x	x	x	-1	x	x	x
CC(C)(CO)NC(=O)c1ccc2c(c1)C(=O)c1ccccc1-2	6	x	105	-8	2	8	x	x
C=CCN1C(=O)[C@H](CC(=O)NCC23CC4CC(CC(C4)C2)C3)[C@@]2(C(=O)OCC)CCCC=C12	x	x	x	x	-3	x	x	x
CC1(c2ccncc2)Nc2ccccc2-c2nc3ccccc3n21 (stereo unspecified)	32	2	98	-7	9.1*	7	3	4
O=C(CCOc1ccccc1)Nc1ccc(Br)cc1	2	x	98	20	11*	-20	8	5.3*
Cc1cccc2nc(CSc3ccc(Cl)cc3)cn12	2	x	108	-10	10*	10	6	1
O=C(NCc1ccco1)c1noc2c1CCCCC2	0	-7	105	42	10*	-42	4	1
COc1ccc(N)cc1NC(=O)CN1CCCC1	3	-8	98	25	-2	-25	x	x
Cc1ccc(C(=O)Nc2ccc(O)c(C(=O)O)c2)o1	0	-3	99	9	9.3*	-9	4	1
